Laboratory results as given in article PMC9293343 (Chemmedchem, 2021).

Tests used:
[1] = biological target: T1, Neh1 (residues 445–523, Neh1‐ΔLZIP) domain of NRF2 (Homo sapiens, UniProt Q16236); test: 1H-15N HSQC small-molecule titration; format: binding
T1 sequence (Q16236 445-523): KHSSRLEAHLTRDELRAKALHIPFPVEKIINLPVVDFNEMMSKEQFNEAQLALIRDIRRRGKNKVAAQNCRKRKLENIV
Outline: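 15N-labelled human NRF2 residues 445–523 were expressed in E. coli BL21(DE3) with TEV-cleaved MBP/His tags and used at 50 μM in 50 mM sodium phosphate pH 6.5, 150 mM NaCl, 1 mM DTT. Test compound (50 mM DMSO-d6 stock) was titrated to final 0.250, 0.750, 1.5 and 2.0 mM, with 1H-15N HSQC at each step. Combined 1HN/15N CSPs were fitted per residue by nonlinear least squares for KD.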

Neh1‐ΔLZIP = biological target: T2, Neh1‐ΔLZIP (Homo sapiens, UniProt Q16236); format: binding; details: 0.750 mM compound 2, ARE DNA 0.10, 0.20, 0.30 mM, 50 μM protein
T2 sequence (Q16236 445-523): T1 sequence (Q16236 445-523)

O=C(O)COc1ccc(-c2ccccc2)cc1Br [Compound 2, 2‐((3‐bromo‐[1,1’‐biphenyl]‐4‐yl)oxy)acetic acid]
Kd ([1]; KD, from CSP values using equation (1), average over R499, D500, R503): 1700 ± 100 µM | chemical shift change of side chain amide nitrogen Nδ2 of N482, measured value ([1]; at approximately 50–60 % protein fraction bound): 0.64 ppm | CSP, backbone amide of N482 ([1]; upon addition of compound 2): 0.04 ppm | replacement of compound by ARE DNA (competition) (Neh1‐ΔLZIP): final spectrum which is very close to the spectrum of Neh1‐ΔLZIP bound to ARE
